Reference: ChEMBL document CHEMBL1132494, “Bisphosphonate prodrugs: synthesis and in vitro evaluation of novel acyloxyalkyl esters of clodronic acid” (J Med Chem, 1999)

Experiments:
Oryctolagus cuniculus = organism: Oryctolagus cuniculus; assay: Binding constant (Kobs) against 10% rabbit liver homogenate was determined.; format: ADME
Procedure, shortened: (§1)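 Rabbit liver homogenized in ~4 vol isotonic phosphate buffer pH 7.4, spun 9000g 90 min 4 °C, supernatant stored −80 °C. Compound in 1 vol isotonic buffer plus 1 vol preheated 20% homogenate (10% final; initial 1.6–1.8 mM), 37 °C. Samples methanol-deproteinized and analysed by HPLC; kobs and t1/2 derived.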

[1] = Hydrolysis half life at pH 7.4 against 50 mM phosphate buffer was determined.; format: ADME
Procedure, shortened: (§2)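 Chemical hydrolysis: compound (initial 0.9–1.8 mM) in preheated 50 mM phosphate buffer, μ = 0.15, pH 5.0 or 7.4, held at 37 °C. Samples taken at intervals and analysed by HPLC; kobs and t1/2 derived.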

[2] = Hydrolysis half life against 80% human serum was determined.; format: ADME
Procedure, shortened: (§3)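 Compound dissolved in 1 vol phosphate buffer (50 mM, μ = 0.15, pH 7.4, 37 °C), then 4 vol preheated human serum added (80% serum; initial 1.4–1.7 mM); 37 °C water bath. Samples taken at intervals, deproteinized with equal volume methanol, centrifuged; supernatant dried and redissolved in mobile-phase buffer, or injected directly if labile. HPLC; kobs and t1/2 derived.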

[3] = Hydrolysis half life at pH 5.0 against 50 mM phosphate buffer was determined.; format: ADME; procedure, shortened: as §2
Homo sapiens = organism: Homo sapiens; assay: Binding affinity (Kobs) against 80% human Serum esterase was determined; procedure, shortened: as §3
[4] = Binding affinity (Kobs) at a pH 5.0 against 50 mM phosphate buffer was determined.; procedure, shortened: as §2
[5] = Binding affinity (Kobs) at a pH 7.4 against 50 mM phosphate buffer was determined.; procedure, shortened: as §2
[6] = (§4) Hydrolysis half life against 10% rabbit liver homogenate was determined.; format: tissue-based; procedure, shortened: as §1
[7] = Apparent partition coefficients was determined at a pH 7.4 by using the capacity factors of RP-HPLC.; format: physicochemical; settings: octanol/water
Procedure, shortened: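 Tetraester log Papp estimated from RP-HPLC capacity factors (k'); C8 reversed-phase column, mobile phase 20 mM phosphate buffer pH 6.0/methanol 30:70 v/v; value reported for pH 7.4.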

[8] = as §4; format: ADME, organism-based, Oryctolagus cuniculus; procedure, shortened: as §1

Structure (SMILES) | K obs (Oryctolagus cuniculus) | half-life [1] | half-life [2] | half-life [3] | k obs (Homo sapiens) | k obs [4] | k obs [5] | T1/2 [6] | chromatographic logD [7] | half-life [8]
CC(C)(C)C(=O)OCOP(=O)(O)C(Cl)(Cl)P(=O)(OCOC(=O)C(C)(C)C)OCOC(=O)C(C)(C)C | 0.65 min⁻¹ | 1.7 h | 1.3 h | 1.65 h | 0.000149 s⁻¹ | 0.000117 s⁻¹ | 0.000113 s⁻¹ | 1.1 min | 1.56 | 
C1CCNCC1.C1CCNCC1.CC(C)(C)C(=O)OCOP(=O)(O)C(Cl)(Cl)P(=O)(O)OCOC(=O)C(C)(C)C | 0.51 min⁻¹ | 0.783 h |  |  |  |  | 1.67e-07 s⁻¹ |  | -2.13 | 0.233 h
CC(C)(C)C(=O)OCOP(=O)(OCOC(=O)C(C)(C)C)C(Cl)(Cl)P(=O)(OCOC(=O)C(C)(C)C)OCOC(=O)C(C)(C)C |  |  |  |  |  |  |  |  | 7.4 | 
